Experiment [1] addresses HTH-type transcriptional regulator EthR (Mycobacterium smegmatis (strain ATCC 700084 / mc(2)155)) (UniProt A0R666). The experiment in a line: Binding affinity to Mycobacterium smegmatis mc2 155 EthR assessed as protein thermal unfolding at 20 uM by SYPRO Orange dye based thermal shift assay. The settings on record: Mycolicibacterium smegmatis MC2 155. In a few lines: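 Purified EthR (10 μM final) was mixed with 20 μM ligand, 2.5× SYPRO Orange and 1% DMSO in EthR buffer. Samples were heated from 37 to 85 °C at 0.04 °C/s in a qPCR instrument, with fluorescence read at Ex/Em 465/510 nm. Tm was taken as the sigmoid inflection, and ΔTm as holo minus apo Tm. Values are the mean of two experiments.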

Experiment [2] has as its target HTH-type transcriptional regulator EthR (Mycobacterium tuberculosis) (UniProt P9WMC1). The experiment in a line: Inhibition of EthR in Mycobacterium tuberculosis H37Rv-GFP infected in mouse Raw 264.7 cells assessed as boosting of 0.1 uM ethionamide-induced microbial growth inhibition at 10 uM by automated fluorescent confocal microscopy. Type of experiment: cell-based.

Experiment [3] deals with HTH-type transcriptional regulator EthR (Mycobacterium smegmatis (strain ATCC 700084 / mc(2)155), UniProt A0R666). Put plainly: Inhibition at EthR in Mycobacterium smegmatis mc2 155 assessed as reactivation of beta-glucuronidase activity measured over 48 hrs by Spectrophotometry. Also on record: species or system Mycolicibacterium smegmatis MC2 155. The method, boiled down: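 The reporter was M. smegmatis mc²155 carrying P1 (single-copy, hsp60-driven ethR overexpression) and P2 (uidA under the ethA promoter/operator). Culture at OD600 0.2 was mixed with MUG and compound in 10% DMSO solution. MU fluorescence (ex 390/[…]) was read at 0, 24 and 48 h at 37 °C. IC50 came from dose–response; the P2-only strain served as positive control.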

The test system of experiment [4] is Mycobacterium tuberculosis. The experiment in a line: Antituberculosis activity against Mycobacterium tuberculosis H37Rv-GFP infected in mouse Raw 264.7 cells assessed as microbial growth inhibition at 10 uM by automated fluorescent confocal microscopy. In kind it is functional, organism-based. In a few lines:
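Raw264.7 macrophages were infected with H37Rv-GFP (MOI 1:1, 2 h, 37 °C, shaking). Extracellular bacilli were killed with 20 μM amikacin for 1 h, then infected cells were incubated with compound at 10 μM alone for 5 days (37 °C, 5% CO2). After SYTO 60 staining, confocal imaging (488/635 nm) gave the percentage of infected cells; values are the average of two replicates.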

Usually ΔTm stands for the change in melting temperature against a reference sample. As usually defined, the pIC50 is the IC50 on a negative log10 scale, so that one unit is a factor of ten.

pIC50: −log10 of the molar value. Active and inactive are the calls of the source. The calls are words filed in the database; no cut-off is given here.

HTH-type transcriptional regulator EthR (Mycobacterium tuberculosis), sequence (P9WMC1 whole entry): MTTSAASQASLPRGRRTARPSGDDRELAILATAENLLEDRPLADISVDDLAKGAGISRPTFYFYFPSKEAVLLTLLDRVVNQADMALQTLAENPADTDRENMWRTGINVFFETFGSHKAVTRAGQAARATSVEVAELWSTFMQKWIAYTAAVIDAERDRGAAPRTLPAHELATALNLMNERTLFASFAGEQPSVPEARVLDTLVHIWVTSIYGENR
HTH-type transcriptional regulator EthR (Mycobacterium smegmatis (strain ATCC 700084 / mc(2)155), UniProt A0R666), sequence (A0R666 whole entry): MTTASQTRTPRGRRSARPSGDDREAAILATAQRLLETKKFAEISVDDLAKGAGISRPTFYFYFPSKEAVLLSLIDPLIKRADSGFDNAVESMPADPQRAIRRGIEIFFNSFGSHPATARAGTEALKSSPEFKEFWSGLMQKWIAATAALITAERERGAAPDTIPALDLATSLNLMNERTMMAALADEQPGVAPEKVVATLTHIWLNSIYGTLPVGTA
HTH-type transcriptional regulator EthR (Mycobacterium smegmatis (strain ATCC 700084 / mc(2)155)), sequence (A0R666 whole entry): as above

Turning to `Oc1ccc(C(F)(F)F)cc1`, the inhibition entry in experiment [1] was “Active”. With `N#Cc1ccc(NC(=O)COc2cccc(Oc3ccccc3)c2)cc1`, the growth inhibition (GI) in experiment [2] was -8.9%. In addition, in experiment [1], the ΔTm came out at 6.7 °C. `O=C(COc1ccc(F)c(F)c1)Nc1ccc(Oc2ccccc2)cc1`: in experiment [2], the growth inhibition (GI) is -13.5%. The thermal shift (ΔTm) in experiment [1] was determined as 5.7 °C.

Regarding `COc1cccc(OCC(=O)Nc2ccc3nc(C)ccc3c2)c1`, in experiment [2], the growth inhibition (GI) was 6.5%. Also, the ΔTm in experiment [1] worked out at 6.6 °C. Turning to `Cc1ccc(OCC(=O)Nc2ccc(Cl)c(Cl)c2)cc1`, the growth inhibition (GI) in experiment [2] is -10.4%. Further, the ΔTm in experiment [1] worked out at 6.8 °C.

Regarding `O=C(CCl)Nc1ccc(-c2nc3ccccc3s2)cc1`, the inhibition result in experiment [1] was “Active”. Regarding `COc1cccc(OCC(=O)Nc2ccc(Cl)c(Cl)c2)c1`, the growth inhibition (GI) in experiment [2] worked out at 26.7%. In addition, in experiment [1], the ΔTm came to 6.8 °C.

In the case of `O=C(CCl)Nc1ccccc1`, the inhibition result in experiment [1] was “Active”.

As for `COc1ccc(NC(=O)CCl)cc1`, the inhibition result in experiment [1] was “Active”. `O=C(COc1ccc(C(F)(F)F)cc1)Nc1ccc(Cl)c(Cl)c1`: the growth inhibition (GI) in experiment [2] was -8.4%. Further, the ΔTm in experiment [1] was found to be 8.1 °C. Consider `Oc1cccc(Oc2ccccc2)c1`, for which, in experiment [1], the inhibition result was “Active”. As for `COc1ccc(OCC(=O)Nc2ccc(Cl)c(Cl)c2)cc1`, the growth inhibition (GI) in experiment [2] was -0.6%. Moreover, the thermal shift (ΔTm) in experiment [1] is 6.1 °C.

Turning to `O=C(CCl)N(c1ccccc1)C1CCCCC1`, the inhibition result in experiment [1] was “inactive”.

Turning to `O=C(COc1ccc(C(F)(F)F)cc1)Nc1ccc2c(c1)OCO2`, the growth inhibition (GI) in experiment [2] was 1.4%. Moreover, in experiment [1], the ΔTm stood at 6.2 °C. `COc1cccc(OCC(=O)Nc2ccc(Cl)cc2)c1`: in experiment [2], the growth inhibition (GI) amounted to 92.6%. For the same compound, the ΔTm in experiment [1] was found to be 6.1 °C.

Regarding `COc1cccc(O)c1`, the inhibition entry in experiment [1] was “Active”. On to `O=C(CCl)Nc1ccccc1-c1ccccc1`, for which, in experiment [1], the inhibition result is “inactive”. Take `Cc1ccc(-n2nc3ccc(NC(=O)COc4ccccc4C)cc3n2)cc1`: the pIC50 in experiment [3] is 5.54. Moreover, the growth inhibition (GI) in experiment [2] worked out at 10.9%. Besides, the ΔTm in experiment [1] was 6.4 °C.

On to `O=C(CCl)Nc1ccc2c(c1)OCO2`, for which the inhibition result in experiment [1] is “Active”. For the compound `Cc1ccc2cc(NC(=O)COc3ccccc3F)ccc2n1`, the growth inhibition (GI) in experiment [2] worked out at 83.2%. In addition, the ΔTm in experiment [1] was 5.1 °C. Consider `COc1cccc(OCC(=O)Nc2ccc(-c3nc4ccccc4s3)cc2)c1`, for which the “growth inhibition (GI)” value in experiment [4] is “inactive”. Besides, in experiment [2], the growth inhibition (GI) worked out at 67.6%. In experiment [1], the ΔTm was determined as 9.9 °C. For `CCOc1ccc(NC(=O)CCl)c(Oc2ccccc2)c1`, in experiment [1], the inhibition result was “inactive”. As to `N#Cc1cccc(NC(=O)COc2cccc(Oc3ccccc3)c2)c1`, the growth inhibition (GI) in experiment [2] was -7.2%. The thermal shift (ΔTm) in experiment [1] came to 5.7 °C. `COc1cccc(OCC(=O)Nc2ccc(-c3ccccc3)cc2)c1`: in experiment [2], the growth inhibition (GI) was -2.9%. Besides, the thermal shift (ΔTm) in experiment [1] is 7 °C.

For the compound `O=C(COc1ccc(-c2ccccc2)cc1)Nc1ccc2c(c1)OCO2`, the growth inhibition (GI) in experiment [2] is -3%. For the same compound, the ΔTm in experiment [1] turned out to be 7 °C.

On to `COc1cccc(OCC(=O)Nc2ccc(Oc3ccccc3)cc2)c1`, for which the growth inhibition (GI) in experiment [2] is -17.5%. The thermal shift (ΔTm) in experiment [1] was determined as 6.7 °C. In the case of `Cc1ccc(OCC(=O)Nc2ccc(-c3nc4ncccc4o3)cc2)c(C)c1`, the pIC50 in experiment [3] is over 5.00. In the case of `O=C(CCl)N1CCCc2ccccc21`, the inhibition result in experiment [1] was “Active”. As to `O=C(COc1ccc(Cl)c(Cl)c1)Nc1ccc(C(F)(F)F)cc1`, the growth inhibition (GI) in experiment [2] is -5.4%. Moreover, the thermal shift (ΔTm) in experiment [1] stood at 7.5 °C.

On to `O=C(COc1cccc(Oc2ccccc2)c1)Nc1ccc(Cl)c(Cl)c1`, for which, in experiment [2], the growth inhibition (GI) was -1.6%. Also, in experiment [1], the shift in melting temperature (ΔTm) was 8.9 °C. For `COc1cccc(NC(=O)COc2ccc(C(F)(F)F)cc2)c1`, in experiment [2], the growth inhibition (GI) was -1.5%. Also, in experiment [1], the ΔTm was determined as 5 °C. With `O=C(CCl)Nc1ccc(Oc2ccccc2)cc1`, the inhibition result in experiment [1] was “Active”.

Turning to `O=C(CCl)N(Cc1ccccc1)c1ccccc1`, in experiment [1], the inhibition result was “inactive”. For `COc1cccc(SCC(=O)Nc2ccc(-c3nc4ccccc4s3)cc2)c1`, the ΔTm in experiment [1] was found to be 6.2 °C. On to `N#Cc1cccc(OCC(=O)Nc2ccc(-c3nc4ccccc4s3)cc2)c1`, for which the growth inhibition (GI) in experiment [2] worked out at 53.4%. Moreover, the ΔTm in experiment [1] was 8.1 °C. For the compound `O=C(COc1cccc(Oc2ccccc2)c1)Nc1ccc2c(c1)OCO2`, in experiment [2], the growth inhibition (GI) stood at 5.7%. Also, the shift in melting temperature (ΔTm) in experiment [1] was 8.2 °C. With `O=C(CCl)Nc1ccc(Cl)c(Cl)c1`, the inhibition result in experiment [1] was “Active”. `Cc1ccc2cc(NC(=O)CCl)ccc2n1`: the inhibition entry in experiment [1] is “Active”.

Take `O=C(COc1ccc(F)c(F)c1)Nc1ccc(C(F)(F)F)cc1`: the growth inhibition (GI) in experiment [2] is -12.5%. In addition, the ΔTm in experiment [1] stood at 5.6 °C. `CN(C(=O)CCl)c1ccccc1`: in experiment [1], the inhibition entry was “Active”. On to `COc1ccccc1NC(=O)CCl`, for which the inhibition result in experiment [1] was “inactive”. Take `O=C(COc1ccc(Cl)cc1Cl)Nc1ccc2nc3n(c(=O)c2c1)CCCC3`: the pIC50 in experiment [3] is over 5.00.

Consider `O=C(COc1ccc(Cl)cc1)Nc1ccc(Cl)c(Cl)c1`, for which the growth inhibition (GI) in experiment [2] is -17.9%. Moreover, the thermal shift (ΔTm) in experiment [1] stood at 6.9 °C. In the case of `COc1ccc(N(C)C(=O)CCl)cc1`, the inhibition entry in experiment [1] was “Active”.

Turning to `O=C(COc1cccc(Oc2ccccc2)c1)Nc1ccccc1`, the growth inhibition (GI) in experiment [2] is 2.2%. Further, the ΔTm in experiment [1] worked out at 6.1 °C.

(Values after ChEMBL document CHEMBL2163226, “Discovery of novel N-phenylphenoxyacetamide derivatives as EthR inhibitors and ethionamide boosters by combining high-throughput screening and synthesis” (J Med Chem, 2012).)
